Reference: ChEMBL document CHEMBL1129970, “Biologically active conformer of the effector region of human C5a and modulatory effects of N-terminal receptor binding determinants on activity” (J Med Chem, 1997)
Blank lines part the entries; values can stand above or below the compound they belong to. Peptide text beside a SMILES is read from it.

How the values were obtained:
Homo sapiens [1] = species on record: Homo sapiens; test: Effective concentration to induce smooth muscle contraction in human fetal artery; format: functional; conditions: Muscle tissue
Outline: (§1)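 Human fetal artery smooth muscle contraction; full dose–response curves for recombinant human C5a or each peptide in the same tissue preparation. EC50 is the concentration giving 50% of the maximal response, read relative to the C5a maximum. pD2 = −log EC50 (M), averaged per peptide ± SE. Log potency ratio pD2(C5a) − pD2(peptide) is computed within each experiment. Relative potency = antilog(−Δ) × 100.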

Homo sapiens [2] = species on record: Homo sapiens; test: Effective concentration to stimulate beta-glucuronidase release from human polymorphonuclear cells (PMN) (n=3); format: functional
Outline: (§2)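 Human PMNs pretreated with cytochalasin B (5 μg/mL, 10 min, 37 °C), then 10⁶ cells stimulated for 60 min at 37 °C. β-Glucuronidase in the supernatant is assayed with 0.01 M p-nitrophenyl β-D-glucuronide (0.1 M acetate, pH 4, 18 h) in triplicate. Reaction stopped with glycine pH 10 and read at 415 nm. pD2 is taken from dose–response curves against the C5a EC50. Efficacy is given relative to C5a maximum (100%).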

Homo sapiens [3] = species on record: Homo sapiens; test: Maximum efficacy relative to C5a (100%) for human polymorphonuclear cells (PMN) was determined (n=4); format: functional; outline: as §2
Homo sapiens [4] = species on record: Homo sapiens; test: Log potency ratio [pD2(C5a)-pD2(peptide)] was determined in human fetal artery; format: functional; outline: as §1
Homo sapiens [5] = species on record: Homo sapiens; test: Log potency ratio [pD2(C5a)-pD2(peptide)] was determined in human polymorphonuclear cells (PMN) (n=4); format: functional; outline: as §2
Homo sapiens [6] = species on record: Homo sapiens; test: Tested for the ability to stimulate beta-glucuronidase release from human polymorphonuclear cells (PMN) (n=4); format: functional; outline: as §2
Homo sapiens [7] = species on record: Homo sapiens; test: Relative potency of peptide to stimulate beta-glucuronidase release from human polymorphonuclear cells (PMN) (n=4); format: functional; outline: as §2
[8] = Selectivity of peptide was determined from antilog[pD2(fetal artery)-pD2 (PMN enzyme release)] (n=8); format: functional
Outline: (§3)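 Selectivity = antilog[pD2(fetal artery) − pD2(PMN β-glucuronidase release)]. pD2 values come from full dose–response curves in each assay, each generated alongside C5a.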

Homo sapiens [9] = species on record: Homo sapiens; test: Spasmogenic activity was measured by the ability to induce smooth muscle contraction in human fetal artery; format: functional, Muscle tissue; outline: as §1
Homo sapiens [10] = species on record: Homo sapiens; test: Relative potency of peptide for human fetal artery was determined; format: functional; outline: as §1
Homo sapiens [11] = species on record: Homo sapiens; test: Relative potency of peptide to stimulate beta-glucuronidase release from human polymorphonuclear cells (PMN) (n=3); format: functional; outline: as §2
Homo sapiens [12] = species on record: Homo sapiens; test: Maximum efficacy relative to C5a (100%) for human polymorphonuclear cells (PMN) was determined (n=3); format: functional; outline: as §2
Homo sapiens [13] = species on record: Homo sapiens; test: Log potency ratio [pD2(C5a)-pD2(peptide)] was determined in human polymorphonuclear cells (PMN) (n=3); format: functional; outline: as §2
Homo sapiens [14] = species on record: Homo sapiens; test: Tested for the ability to stimulate beta-glucuronidase release from human polymorphonuclear cells (PMN) (n=3); format: functional; outline: as §2
[15] = Selectivity of peptide was determined from antilog[pD2(fetal artery)-pD2 (PMN enzyme release)] (n=12); format: functional; outline: as §3
Homo sapiens [16] = species on record: Homo sapiens; test: Tested for the ability to stimulate beta-glucuronidase release from human polymorphonuclear cells (PMN) (n=6); format: functional; outline: as §2
Homo sapiens [17] = species on record: Homo sapiens; test: Relative affinity for PMN receptor (n=3); format: functional
Outline: (§4)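 Competition binding on freshly isolated intact human PMNs (0.25 × 10⁶) with 20 pM [¹²⁵I]C5a plus unlabeled C5a or peptide. Buffer is 50 mM HEPES, 1 mM CaCl₂, 5 mM MgCl₂, 0.5% BSA. Incubation 60 min at 4 °C, then filtration, ice-cold washes and gamma counting, triplicates. Nonspecific binding defined with 1 mM peptide or 100 nM C5a. Relative affinity = antilog[−(log IC50 C5a − log IC50 peptide)] × 100. The potency/binding ratio is EC50 divided by the binding IC50.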

Homo sapiens [18] = species on record: Homo sapiens; test: Relative potency of peptide to stimulate beta-glucuronidase release from human polymorphonuclear cells (PMN) (n=6); format: functional; outline: as §2
Homo sapiens [19] = species on record: Homo sapiens; test: (§5) Ratio of concentration agonist potency (EC50) to concentration inhibiting [125I]C5a binding (n=3); format: functional; outline: as §4
Homo sapiens [20] = species on record: Homo sapiens; test: Selectivity of peptide was determined from antilog [pD2(fetal artery)-pD2 (PMN enzyme release)] (n=28); format: functional; outline: as §3
Homo sapiens [21] = species on record: Homo sapiens; test: Log potency ratio [pD2(C5a)-pD2(peptide)] was determined in human polymorphonuclear cells (PMN) (n=6); format: functional; outline: as §2
Homo sapiens [22] = species on record: Homo sapiens; test: Maximum efficacy relative to C5a (100%) for human polymorphonuclear cells (PMN) was determined (n=6); format: functional; outline: as §2
Homo sapiens [23] = species on record: Homo sapiens; test: Log potency ratio [log IC50(C5a)-log IC50(peptide)] was determined in human polymorphonuclear cells (PMN) (n=3); format: functional; outline: as §4
Homo sapiens [24] = species on record: Homo sapiens; test: Tested for inhibition of binding of [125I]C5a to intact human polymorphonuclear cells (PMN) (n=3); format: functional; outline: as §4
Homo sapiens [25] = species on record: Homo sapiens; test: Effective concentration to stimulate beta-glucuronidase release from human polymorphonuclear cells (PMN) (n=6); format: functional; outline: as §2
Homo sapiens [26] = species on record: Homo sapiens; test: Maximum efficacy relative to C5a (100%) for human polymorphonuclear cells (PMN) was determined (n=5); format: functional; outline: as §2
[27] = Selectivity of peptide was determined from antilog[pD2(fetal artery)-pD2 (PMN enzyme release)] (n=35); format: functional; outline: as §3
Homo sapiens [28] = species on record: Homo sapiens; test: Relative potency of peptide to stimulate beta-glucuronidase release from human polymorphonuclear cells (PMN) (n=5); format: functional; outline: as §2
Homo sapiens [29] = species on record: Homo sapiens; test: Log potency ratio [pD2(C5a)-pD2(peptide)] was determined in human polymorphonuclear cells (PMN) (n=5); format: functional; outline: as §2
Homo sapiens [30] = species on record: Homo sapiens; test: Effective concentration to stimulate beta-glucuronidase release from human polymorphonuclear cells (PMN) (n=5); format: functional; outline: as §2
Homo sapiens [31] = species on record: Homo sapiens; test: Tested for inhibition of binding of [125I]-C5a to intact human polymorphonuclear cells (PMN) (n=3); format: functional; outline: as §4
[32] = as §5; outline: as §4
Homo sapiens [33] = species on record: Homo sapiens; test: Tested for the ability to stimulate beta-glucuronidase release from human polymorphonuclear cells (PMN) (n=5); format: functional; outline: as §2

SMILES: CSCC[C@H](NC(=O)[C@@H]1CCCN1C(=O)[C@H](CCCCN)NC(=O)[C@H](Cc1ccccc1)NC(=O)[C@H](CO)NC(=O)[C@H](Cc1ccc(O)cc1)NC(=O)CCCCCNC(=O)[C@@H](N)CCCCN)C(=O)N1CCC[C@H]1C(=O)N[C@@H](CC(C)C)C(=O)N[C@H](C)C(=O)N[C@@H](CCCN=C(N)N)C(=O)O [listing 1 of 2 here]
EC50 (Homo sapiens [1]): 0.09 µM
EC50 (Homo sapiens [2]): 4.3 µM

SMILES: CSCC[C@H](NC(=O)[C@@H]1CCCN1C(=O)[C@H](CCCCN)NC(=O)[C@H](Cc1ccccc1)NC(=O)[C@H](CO)NC(=O)[C@H](Cc1ccc(O)cc1)NC(C)=O)C(=O)N1CCC[C@H]1C(=O)N[C@@H](CC(C)C)C(=O)N[C@H](C)C(=O)N[C@@H](CCCN=C(N)N)C(=O)O
C5a max (Homo sapiens [3]): 148%
Mean log concentration ratio (Homo sapiens [4]): 0.74
Mean log concentration ratio (Homo sapiens [5]): 2.44
pD2 (Homo sapiens [6]): 5.03
Potency (Homo sapiens [7]): 0.4%
Selectivity [8]: 89
pD2 (Homo sapiens [9]): 6.98
Potency (Homo sapiens [10]): 9.6%

SMILES: CSCC[C@H](NC(=O)[C@@H]1CCCN1C(=O)[C@H](CCCCN)NC(=O)[C@H](Cc1ccccc1)NC(=O)[C@H](CO)NC(=O)[C@H](Cc1ccc(O)cc1)NC(=O)CCCCCNC(=O)[C@@H](N)CCCCN)C(=O)N1CCC[C@H]1C(=O)N[C@@H](CC(C)C)C(=O)N[C@H](C)C(=O)N[C@@H](CCCN=C(N)N)C(=O)O [listing 2 of 2 here]
Potency (Homo sapiens [11]): 1.2%
Mean log concentration ratio (Homo sapiens [4]): 0.84
C5a max (Homo sapiens [12]): 145%
pD2 (Homo sapiens [9]): 7.14
Mean log concentration ratio (Homo sapiens [13]): 1.93
pD2 (Homo sapiens [14]): 5.37
Selectivity [15]: 59
Potency (Homo sapiens [10]): 14%

Further lines, with some results ahead:

EC50 (Homo sapiens [1]): 0.5 µM
IC50 (Homo sapiens [24]): 3.7 µM
EC50 (Homo sapiens [25]): 72 µM
SMILES: CSCC[C@H](NC(=O)[C@H](CC(=O)O)NC(=O)[C@H](CCCCN)NC(=O)[C@H](Cc1ccccc1)NC(=O)[C@H](CO)NC(=O)[C@@H](N)Cc1ccc(O)cc1)C(=O)N1CCC[C@H]1C(=O)N[C@@H](CC(C)C)C(=O)N[C@H](C)C(=O)N[C@@H](CCCN=C(N)N)C(=O)O
pD2 (Homo sapiens [16]): 4.14
C5a affinity (Homo sapiens [17]): 0.007%
Potency (Homo sapiens [18]): 0.04%
Mean log concentration ratio (Homo sapiens [4]): 1.66
Ratio (Homo sapiens [19]): 19
Selectivity (Homo sapiens [20]): 151
pD2 (Homo sapiens [9]): 6.32
Mean log concentration ratio (Homo sapiens [21]): 3.35
C5a max (Homo sapiens [22]): 174%
Mean log concentration ratio (Homo sapiens [23]): 4.13
Potency (Homo sapiens [10]): 2.2%

EC50 (Homo sapiens [30]): 92 µM
IC50 (Homo sapiens [31]): 1.3 µM
EC50 (Homo sapiens [1]): 9.6 µM
Ratio [32]: 72
SMILES: CSCC[C@H](NC(=O)[C@H](CC(=O)O)NC(=O)[C@H](CCCCN)NC(=O)[C@H](Cc1ccccc1)NC(=O)[C@H](CO)NC(=O)[C@@H](N)Cc1ccc(O)cc1)C(=O)N[C@@H](CCC(N)=O)C(=O)N[C@@H](CC(C)C)C(=O)NCC(=O)N[C@@H](CCCN=C(N)N)C(=O)O (H-YSFKDMQLGR-OH)
C5a max (Homo sapiens [26]): 87%
C5a affinity (Homo sapiens [17]): 0.022%
Mean log concentration ratio (Homo sapiens [4]): 3
Selectivity [27]: 8.3
Potency (Homo sapiens [28]): 0.04%
Mean log concentration ratio (Homo sapiens [29]): 3.42
pD2 (Homo sapiens [9]): 4.96
pD2 (Homo sapiens [33]): 4.04
Potency (Homo sapiens [10]): 0.1%
